This is a sample that favours compounds with a hit; in the whole collection about 4.6% have one here.
TAAR1 antag = human TAAR1 antagonists, primary screen, Fluo-8 calcium fluorescence, CHO RD-HGA16 cells; antagonist; inhibition, % at 3 µM; hit rate 1.5% among 360,000; AID 624466, 2012;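 active = inhibition above a per-plate cutoff, the mean inhibition of test compounds on that plate plus 3 SD, cut at about 49% in these data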;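 note: 0% = DMSO plus EC80 beta-PEA response and 100% = DMSO alone without agonist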
Target sequence (Q96RJ0 whole entry, looked up): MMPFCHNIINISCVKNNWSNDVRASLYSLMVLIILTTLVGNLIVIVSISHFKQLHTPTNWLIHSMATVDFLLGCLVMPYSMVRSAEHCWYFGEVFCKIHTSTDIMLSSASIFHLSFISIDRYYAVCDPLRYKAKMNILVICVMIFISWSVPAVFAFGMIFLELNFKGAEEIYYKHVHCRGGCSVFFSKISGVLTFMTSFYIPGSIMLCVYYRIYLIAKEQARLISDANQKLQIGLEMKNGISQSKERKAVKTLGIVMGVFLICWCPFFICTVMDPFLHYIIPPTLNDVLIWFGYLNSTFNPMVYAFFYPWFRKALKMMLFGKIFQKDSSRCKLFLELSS
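test system = CHO RD-HGA16 cells bearing hTAAR1 | replication = singlicate | controls = DMSO-only wells and EC80 β-PEA-stimulated wells | reagent = EC80 β-phenethylamine stimulus | read-out basis = percent inhibition of PEA-evoked calcium signal, max/basal emission ratio | schedule = seeding 17-24 h prior, 75-min 37 °C, 30-min RT dye loading | signal = kinetic Fluo-8 calcium fluorescence measurement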
GPR7 antag = GPR7 receptor antagonists, primary screen, cell-based, fluorescence, single concentration; inhibition, % at 4.4 µM; GPR7-expressing cells, fluorescence antagonist assay; Neuropeptides B/W receptor type 1 (Homo sapiens), P48145; hit rate 1.1% among 290,000; in the data active = inhibition above about 16%, passing the limit was not always enough;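 note: cells stimulated with the agonist NPW; 0% = agonist with vehicle and 100% = vehicle without agonist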
OX1R antag-1 = OX1R (HCRTR1) antagonists, primary screen, fluorescence, CHO/OX1R cells, Fluo-8 calcium, orexin A. Fluo-8 calcium fluorescence. AID 434989, 2010. Orexin/Hypocretin receptor type 1 (Homo sapiens), O43613. inhibition, % at 5 µM. hit rate 0.43% among 330,000;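 active = inhibition above its plate's threshold, mean inhibition of all tested compounds on the plate plus 3 SD, cut at about 37% in these data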;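 note: 0% = orexin A challenge wells and 100% = SB-334867-A antagonist wells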
Target sequence (O43613 whole entry, looked up): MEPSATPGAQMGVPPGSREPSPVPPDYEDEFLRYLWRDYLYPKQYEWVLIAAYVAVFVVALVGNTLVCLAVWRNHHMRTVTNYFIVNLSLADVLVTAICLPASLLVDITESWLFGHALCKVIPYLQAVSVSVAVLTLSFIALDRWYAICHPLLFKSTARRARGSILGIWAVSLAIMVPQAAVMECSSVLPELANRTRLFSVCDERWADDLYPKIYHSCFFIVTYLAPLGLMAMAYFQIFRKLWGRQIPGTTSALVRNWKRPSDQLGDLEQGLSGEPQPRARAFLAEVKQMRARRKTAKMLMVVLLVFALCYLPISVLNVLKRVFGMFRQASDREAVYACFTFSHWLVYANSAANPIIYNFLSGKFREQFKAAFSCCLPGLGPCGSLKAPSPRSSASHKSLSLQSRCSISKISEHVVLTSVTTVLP
CHO parental Ca = ATP-evoked calcium signal inhibitors, parental CHO, primary screen, counter-screen for OX1R antagonist project, cell-based, fluorescence, Fluo-8 calcium dye; parental CHO-K1, ATP-induced calcium, Fluo-8 fluorescence; inhibition, % at 5.6 µM; hit rate 0.63% among 330,000; AID 463079, 2010;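 active = inhibition above that plate's mean sample inhibition plus 3 SD, cut at about 26% in these data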;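 note: 0% = ATP-challenged DMSO wells and 100% = DMSO wells without ATP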
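Test system: untransfected parental CHO cell line; also added: ATP stimulus; dosing: 5.6 µM, single dose; signal: calcium-sensitive Fluo-8 fluorescence; measure: percent inhibition of ATP-evoked calcium rise, normalized to controls; benchmarks: low control ATP plus DMSO, high control DMSO only; replication: one well per compound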
OX1R antag-2 = antagonists of human orexin 1 receptor (OX1R); Orexin/Hypocretin receptor type 1 (Homo sapiens), O43613; inhibition, % at 6.6 µM; hit rate 1.8% among 330,000; OX1R-expressing cells, FRET antagonist read-out; AID 485270, 2010; in the data active = inhibition mostly above about 38%, no sharp cut-off; inactive = mostly below about 40%;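 note: 0% = agonist challenge alone and 100% = reference antagonist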
TAAR1 agonist = human TAAR1 agonists, primary screen, Fluo-8 calcium fluorescence, CHO RD-HGA16 cells. Trace amine-associated receptor 1 (Homo sapiens), Q96RJ0. vehicle wells 0%, saturating PEA agonist 100%. activation, % at 3 µM. hit rate 0.99% among 360,000. AID 624467, 2012;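 active = activation above the mean activation of all test compounds in the run plus 3 SD, cut at about 38% in these data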
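Repeats: no replicates (n 1) | Material: CHO-derived RD-HGA16 cells with stable Gα16 and human TAAR1 | Technique: Kinetic Fluo-8 calcium fluorescence | Schedule: 17-24 h seeding, 75 min 37 °C dye, 30 min RT | Evaluation: % activation from peak over basal fluorescence ratio, DMSO-to-PEA scaled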
GPR7 antag cf = GPR7 receptor antagonists, confirmation, cell-based, fluorescence, single concentration; GPR7-expressing cells, calcium fluorescence antagonist mode; inhibition, % at 4.4 µM; hit rate 52% among 2,400; shares compounds with GPR7 antag; AID 1952, 2009; in the data active = inhibition above about 24%;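 note: stimulated with the GPR7 agonist NPW; 0% = agonist plus vehicle and 100% = vehicle alone without agonist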
MCHR1 antagonist = MCHR1 antagonists in cells, counter-screen for GPR7 antagonist project, cell-based, fluorescence, human. shares compounds with GPR7 antag. MCHR1-expressing cells, fluorescence antagonist assay. inhibition, % at 4.4 µM. hit rate 62% among 2,400. AID 2148, 2009; in the data active = inhibition above about 22%;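 note: 0% = vehicle with agonist and 100% = vehicle without agonist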
Numbers without * were called inactive; . = no result shown.

SMILES	TAAR1 antag	GPR7 antag	OX1R antag-1	CHO parental Ca	OX1R antag-2	TAAR1 agonist	GPR7 antag cf	MCHR1 antagonist
COCCN1Cc2cccc(C(=O)Nc3ccc(S(=O)(=O)N4CCCCC4)cc3)c2C1=O	-11.0	24.1*	-1.5	11.8	4.1	13.3	-7.3	-8.8
CCN=C1S/C(=C\c2ccc(N3CCOCC3)cc2C)C(=O)N1CC	11.6	-11.0	-9.1	-8.3	17.1	2.9	.	.
O=C1c2cccc3c([N+](=O)[O-])ccc(c23)C(=O)N1c1ccc(Cl)cn1	70.8*	32.6*	44.7	35.4*	51.5*	1.5	100.5*	103.7*
O=C(NC1CCCCCCC1)C1c2ccccc2C(=O)N1Cc1ccco1 (configuration not stated)	-9.2	39.4*	-26.1	-19.1	6.6	1.9	25.3*	16.8
O=P(OCC1CC1)(c1ccccc1)c1ccccc1	7.5	-7.6	-3.2	-4.0	8.0	1.8	.	.
O=C(C1COc2ccccc2O1)N1CCc2ccccc2C1 (configuration not stated)	6.7	21.2*	-16.7	-18.4	8.1	8.8	5.5	35.4*
CCCCn1cnc2c(c(-c3ccccc3)c(-c3ccccc3)n2Cc2ccco2)c1=N	-13.0	32.4*	-17.3	-15.5	4.3	34.6	54.4*	96.8*
c1ccc(CCc2nn3c(Cn4cnc5ccccc54)nnc3s2)cc1	-11.8	22.6*	-12.9	-16.3	3.2	1.8	17.9	27.9*
Cc1ccc(C2C3=C(NCCN=C3c3ccccc3)C(=O)N2c2ccccc2)cc1 (configuration not stated)	8.8	.	-38.8	-14.8	6.1	18.7	.	18.8
CSc1nnc(-c2ccc(F)cc2)o1	-2.2	-6.2	-3.2	-5.1	13.6	12.2	.	.
NC1=C([N+](=O)[O-])C(c2ccc3c(c2)OCO3)C2=C(CCCC2=O)O1 (configuration not stated)	-8.6	-1.5	-11.5	0.8	11.3	2.2	.	.
CC1(C)C(=O)OC(C(=O)c2ccccc2)C2(CCCCC2)C1=O (configuration not stated)	2.5	-1.1	-2.0	-9.6	12.7	-1.6	.	.
NC(=S)N=Nc1c(O)[nH]c2c(Br)cc(Br)cc12	3.7	33.5*	-23.9	-13.4	34.4	-0.3	9.3	27.6*
Cc1noc(C)c1S(=O)(=O)N(C)C[C@H]1Oc2ccc(NS(=O)(=O)c3ccc(F)cc3)cc2C(=O)N([C@H](C)CO)C[C@@H]1C	-8.5	.	1.5	0.1	0.8	1.4	.	.
COC(=O)C(C(=O)OC)c1ccc(-n2cccc2)cc1	-8.0	35.2*	-10.4	-4.3	26.1	-0.2	12.4	8.6
CC(C)c1ccccc1NC(=O)Cn1c(-c2ccccc2Cl)nc2ccccc21	-2.2	23.2*	-24.9	8.3	19.0	1.1	16.3	15.8
O=C(Nc1ccc2snnc2c1)Nc1cccc2ccccc12	0.6	36.1*	6.2	27.2*	57.9*	11.9	40.4*	77.0*
Cc1ccc(-c2csc(NC(=O)C3CCN(S(=O)(=O)c4cccs4)CC3)n2)cc1	1.1	39.3*	6.3	22.4	14.8	0.6	43.4*	56.9*
CC(C)c1cccc(-c2ccc3c(c2)S(=O)(=O)c2cccc(C(=O)NCc4ccccc4Cl)c2C3=O)c1	.	.	-8.9	-16.9	5.4	.	.	.
CNc1nc(N)c([N+](=O)[O-])c(NCC2CCCO2)n1 (configuration not stated)	-22.4	-10.6	-5.4	-4.8	16.8	4.0	.	.
COc1cccc(Cn2cccc(NC(=O)Nc3cccc(C#N)c3)c2=O)c1	22.8	26.8*	-6.1	-15.8	50.5	5.2	25.6*	66.7*
C=CCOc1ccccc1C(=O)/C=C1/C(=O)Nc2ccccc21	11.6	36.9*	17.0	33.4*	20.0	1.6	59.3*	82.2*
N#CCCn1cc(/C=N/O)c(-c2ccc(-c3ccccc3)cc2)n1	6.3	27.2*	5.7	0.4	22.9	1.5	30.6*	41.9*
CC(C)(C)N=C1C([N+](=O)[O-])=CC=C2C1=NC1(CCCCC1)N2O	-16.5	-1.8	-20.0	-0.6	15.7	-0.1	.	.
COc1ccccc1CNC(=O)C[C@@H]1C[C@H]2c3cc(N(C)C)ccc3O[C@H]2[C@H](CO)O1	-15.8	.	.	.	.	2.2	.	.
SMILES	TAAR1 antag	GPR7 antag	OX1R antag-1	CHO parental Ca	OX1R antag-2	TAAR1 agonist	GPR7 antag cf	MCHR1 antagonist
Fc1cccc(Cl)c1CNC(c1ccccc1)c1ccccc1	14.1	-12.0	-29.9	-30.4	1.8	4.3	.	.
NCC(c1ccc(Cl)cc1Cl)c1c[nH]c2ccccc12 (configuration not stated)	45.5	50.9*	-4.5	8.8	-7.3	45.4*	61.1*	68.5*
CC1=CC(C)(C)N(S(=O)(=O)c2ccc(F)cc2)c2ccccc21	-9.8	-2.7	-13.9	-17.4	28.9	4.2	.	.
C[C@]1(CO)CCC[C@@]2(C)C1CC[C@@H](CO)[C@@H]2CCc1ccoc1 (some centres not stated)	17.1	16.1	-17.9	1.7	-6.0	32.2	.	.
COc1cc2c(cc1NC(=O)CCCN1C(=O)CCC1=O)oc1ccccc12	-5.9	-3.9	-10.7	-12.7	36.9	0.3	.	.
Cc1nnc(NC(=O)CSc2nc(CC(C)C)nc3c2c(=O)n(C)c(=O)n3C)s1	-8.8	-6.9	-11.3	-2.2	-1.1	1.3	.	.
CCCCCOc1ccc(Cn2ccnc2)cc1[N+](=O)[O-]	16.0	21.1*	-22.3	-7.7	10.5	1.2	37.0*	48.2*
Cc1nn(-c2ccccc2)c(C)c1/C=N/NC(=O)c1cc(-c2cccc3ccccc23)n[nH]1	33.5	-17.7	-19.3	-11.1	10.3	3.0	.	.
COc1cc(C(=O)NCCN2CCN(C(=O)c3cc(OC)c(OC)c(OC)c3)CC2)cc(OC)c1OC	6.3	-0.7	-8.6	-2.9	14.2	0.4	.	.
c1ccc2c(-c3ccncc3)c[nH]c2c1	-3.6	23.4*	11.5	-2.6	21.4	16.6	-17.9	12.2
O=Cc1ccccc1OCc1ccc2c(c1)OCO2	6.8	34.0	15.3	11.7	8.9	1.6	.	.
Cc1cc(OCCNCCO)cc(C)c1Cl	2.7	-9.2	-6.2	-12.2	24.8	20.4	.	.
